NPY Y2 blocker – NPY-Y2 (human) receptor antagonism; P49146; NPY-Y2 expressing cells, antagonist mode; inhibition, % at 2.7 µM; 140,000 compounds, 0.99% hits; AID 793; in the data active = inhibition above about 17%
Target sequence (P49146 whole entry, looked up): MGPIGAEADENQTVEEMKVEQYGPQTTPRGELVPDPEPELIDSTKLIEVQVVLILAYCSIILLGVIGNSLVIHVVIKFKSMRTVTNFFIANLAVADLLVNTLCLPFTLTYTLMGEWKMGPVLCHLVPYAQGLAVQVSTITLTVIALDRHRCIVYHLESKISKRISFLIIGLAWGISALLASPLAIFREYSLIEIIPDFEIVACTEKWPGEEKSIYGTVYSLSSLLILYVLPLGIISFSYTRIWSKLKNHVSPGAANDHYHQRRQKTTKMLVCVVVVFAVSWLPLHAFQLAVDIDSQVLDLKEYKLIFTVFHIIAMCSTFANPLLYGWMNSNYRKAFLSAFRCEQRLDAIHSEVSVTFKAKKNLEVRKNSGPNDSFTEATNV
PGE2 EP2 inh – EP2 receptor (human) inhibition; P43116; C6 glioma cells expressing human EP2, cAMP TR-FRET; cells stimulated with saturating PGE2; inhibition, % at 25 µM; 260,000 compounds, 0.52% hits; AID 1422;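 active = percent inhibition above 40 after rounding to a whole number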;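 note: rat C6 glioma host cells with rolipram phosphodiesterase inhibitor present; the protocol text gives 20 µM as final concentration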
NPY-Y1 PAM-ag – human NPY-Y1 potentiation or agonism, primary screen. activation, % at 3.6 µM. 220,000 compounds, 0.37% hits. NPY-Y1 expressing cells, potentiator/agonist activation. AID 1304. P25929; in the data active = activation above about 33%, passing the limit was not always enough;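 note: cells stimulated with NPY at EC10 then isoproterenol at EC100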
EP2 mod – EP2 receptor (human) modulation; P43116; EP2-expressing cells, cAMP HTRF FRET, PGE2 co-stimulation; induction, % at 25 µM; 260,000 compounds, 0.83% hits; AID 940;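 active = compounds whose cAMP rise, as percent of the full-agonist control response, exceeds 60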;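 note: rat C6 glioma line stably carrying human EP2 under a CMV promoter; the protocol text gives 20 µM as final concentration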
NPY-Y2 PAM-ag – human NPY-Y2 potentiation or agonism, primary screen. AID 1359. cells expressing NPY-Y2, potentiator/agonist read-out. activation, % at 3.6 µM. P49146. 220,000 compounds, 0.45% hits; in the data active = activation above about 27%;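 note: cells stimulated with NPY near EC25 plus isoproterenol at EC100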
NPY Y1 blocker – blocks the human neuropeptide Y Y1 receptor; AID 1040; HEK293-CNG Y1 cells, membrane potential fluorescence; NPY at EC95, then isoproterenol; inhibition, % at 3.6 µM; 200,000 compounds, 1% hits;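 active = inhibition above the campaign mean inhibition of all tested compounds plus 3 SD, cut at about 20% in these data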
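material = HEK293 cells with Y1 receptor plus CNG channel | also added = NPY 25 nM then isoproterenol 1 µM plus Ro 20-1724 25 µM | schedule = dye 3 h, compound 60 min room temperature, stimulation 45 min | measured by = membrane potential fluorescence | benchmarks = high control isoproterenol alone, low control NPY with isoproterenol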
EP2 cAMP induct – human EP2 receptor cAMP induction, negative in counter-screens; shares compounds with EP2 mod; C6 glioma EP2 cells, cAMP HTRF induction; plus low (about EC15) PGE2 agonist; calls only at 20 µM (by protocol); 1,300 compounds, 47% hits; AID 1080;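 active = cAMP induction above 50% in the main assay while under 30% in all four parallel counter assays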;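 note: rat C6 glioma cells stably expressing human EP2 receptor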
A number is an active result; n = inactive; x = not tested or not shown; + = active, no number. Shown are actives, neighbours in structure and some others; about 2.8% of the full set was active somewhere.

SMILES	NPY Y2 blocker	PGE2 EP2 inh	NPY-Y1 PAM-ag	EP2 mod	NPY-Y2 PAM-ag	NPY Y1 blocker	EP2 cAMP induct
COc1ccc2cc(CN(C(=S)NC(C)c3ccccc3)C3CCCC3)c(=O)[nH]c2c1 (configuration not stated)	x	n	x	n	x	x	x
Cc1n(CCC(=O)O)c2cc(Cl)c(Cl)cc2[n+]1C	x	n	x	n	x	x	x
CC(=O)C[n+]1cccc(C)c1	x	n	x	n	x	x	x
Cc1ccc(NCc2nnc(SCC#N)n2C)cc1Cl	x	n	x	n	x	x	x
Cn1c(=O)[nH]c(=O)c2c1nc(CN1CCN(c3cccc(Cl)c3)CC1)n2CCCc1ccccc1	n	n	n	70	n	n	+
N#Cc1c(NC(=O)CSc2n[nH]c(Cc3ccccc3)n2)oc(-c2ccccc2)c1-c1ccccc1	n	n	n	77	n	n	n
CCOCC(=O)N(CC)Cc1ccccc1	x	n	n	n	n	n	x
COc1ccc2c(-c3ccccc3)cc(N3CCOCC3)nc2c1	n	n	n	77	n	n	+
Cc1ccccc1Cn1c(C(=O)OC(C)C)cc2c1ccn2C	n	n	n	n	n	n	x
COc1ccc(Oc2nc3ccccc3nc2C(F)(F)F)cc1	n	n	n	n	n	n	x
c1ccc(Nc2nc(N3CCNCC3)nc(N3CCOCC3)n2)cc1	n	n	n	67	n	n	n
CCn1cc(CN(C)C(=O)CSc2nc(-c3cccs3)cc(C(F)(F)F)n2)c(C)n1	x	n	x	n	x	x	x
Nc1c(C(=O)Nc2ccccc2F)sc2nc(Cc3ccccc3)cc(C(F)(F)F)c12	n	n	n	67	n	n	n
COc1ccc(NC(=O)C2CCN(c3nc4ccccc4n3C)CC2)cc1	x	n	x	n	x	x	x
COc1ccc(-c2nnc(N3CCC(C)CC3)c3ccccc23)cc1	n	x	n	66.4	n	n	n
C=CCn1c(SCc2c(C)noc2C)nc2ccccc2c1=O	29	n	n	71	n	64	n
CSc1nc(NCc2ccco2)c2ccccc2n1	n	n	n	65.5	n	n	n
CCc1nc(N2CCCCC2)c2oc3ccccc3c2n1	n	n	n	76.3	n	n	n
Cc1nn(CC(=O)N(C)C)c(=O)c2cc3ccsc3n12	x	n	x	n	x	x	x
CCSc1nc2ccccc2n1Cc1ccccc1F	n	n	n	72.1	n	n	+
CCc1ccc2nc(-c3cccc(C)c3)nc(SCC(=O)NCC3CCCO3)c2c1 (configuration not stated)	n	n	n	86	n	n	n
CCC(=O)N1CCN(c2ccc(NC(=O)c3ccc(OC)c(Cl)c3)cc2)CC1	x	n	x	n	x	x	x
COc1ccccc1CN(Cc1cc2c(C)ccc(C)c2[nH]c1=O)C(=O)Nc1ccccc1OC	x	n	x	n	x	x	x
CCCC(=O)Nc1cc2c(cc1C(=O)c1ccccc1Cl)OCCO2	x	n	x	n	x	x	x
Cc1noc(C)c1COC(=O)C(c1ccccc1)c1ccccc1	x	n	n	75	n	n	n
SMILES	NPY Y2 blocker	PGE2 EP2 inh	NPY-Y1 PAM-ag	EP2 mod	NPY-Y2 PAM-ag	NPY Y1 blocker	EP2 cAMP induct
C/C(CCc1oc2ccc(Cl)cc2c1-c1ccc(C)o1)=N\O	n	n	n	65	n	n	+
CCOc1cccc2sc(NC(=O)CC)nc12	n	n	n	n	n	n	x
COC(=O)CSc1nc2c(c(=O)n(C)c(=O)n2C)n1Cc1ccccc1	x	n	x	n	x	x	x
Cc1onc(-c2ccccc2Cl)c1-c1nc(-c2ccncc2)no1	n	n	n	65	n	n	n
CCCCCCOc1ccc(/C(C)=N/NC2=NCCN2)cc1[N+](=O)[O-]	x	n	n	n	n	n	x
CCC(CN1CCC(C)CC1)NC(=O)Cc1ccc2c(c1)OCCO2 (configuration not stated)	x	n	x	n	x	x	x
O=C(Nc1nc(-c2cccs2)c(-c2ccccc2)s1)c1ccco1	n	n	n	73	n	n	+
Cc1ccc(S(=O)(=O)n2c3ccc(Cl)cc3c3nc(C)sc32)cc1	n	n	n	90	n	n	+
Cn1nc(CC(=O)NC2(c3ccc4c(c3)OCO4)CCCC2)c2ccccc2c1=O	x	n	x	n	x	x	x
COC(=O)c1cc2ccsc2n1Cc1ccccc1F	n	n	n	71	n	n	+
O=C(c1cccc2nccnc12)N1CCC(c2ncncc2-c2ccncc2)CC1	x	x	x	n	x	x	x
Cc1cc(C)n(-c2cc(-c3ccccc3)nc(C)n2)n1	n	n	n	68.9	n	n	n
Cc1[nH]c2ccccc2c1/C=N/NC(=O)c1cccc(S(=O)(=O)Nc2ccccc2Cl)c1	n	n	n	n	n	n	x
O=C(Nc1ccccc1)c1nn(-c2cccc(C(F)(F)F)c2)ccc1=O	x	n	n	83.8	n	n	+
C/C(Cl)=C/Cn1c(SC(C)C)nc2c1c(=O)[nH]c(=O)n2C	n	n	n	65	n	n	n
Cc1noc(C)c1CSc1ncnc2sc3c(c12)CCC(C)C3 (configuration not stated)	n	n	n	70	n	n	n
C#CCOc1nc(C)cc(C)c1S(=O)(=O)c1ccccc1C	x	n	n	n	n	n	x
O=C(Nc1ccc(OC(F)(F)F)cc1)Nc1cccc([N+](=O)[O-])c1	n	n	n	n	n	n	x
CCC(=O)Nc1cccc(-c2nc3ccccc3o2)c1	n	n	n	n	n	n	x
CC1CCCC(C)N1C(=O)c1ccccc1Nc1ccc(SC(F)F)cc1 (configuration not stated)	n	n	n	76.5	n	n	n
CCCC(c1nnnn1C1CCCC1)N(Cc1ccco1)Cc1cc2cc(C)cc(C)c2[nH]c1=O (configuration not stated)	x	n	x	n	x	x	x
Cc1cc(C)c2cc(C)c(SCC(=O)NCc3ccco3)nc2c1	x	n	n	77	n	n	+
Cc1ccc2ccccc2c1NC(=O)CSc1n[nH]c(-c2ccccc2O)n1	x	n	x	n	x	x	x
O=C(CCn1c(=O)oc2ccccc21)NC1(c2ccc3c(c2)OCO3)CCCC1	x	x	x	n	x	x	x
COc1ccccc1CNC(=O)c1ccc(OCc2c(C)noc2C)c(OC)c1	n	n	n	n	n	n	x
Cc1[nH][nH]c(=O)c1C(c1ccc(-c2ccc(Cl)c(Cl)c2)o1)c1c(C)[nH][nH]c1=O	n	n	n	n	n	n	x

Compound activity as filed in PubChem BioAssay.
